Compound activity: PubChem, The Scripps Research Institute Molecular Screening Center
This is a sample that favours compounds with a hit; in the whole collection about 0.55% have one here.
OXTR potentiator: human OXTR potentiation | P30559 | CHO-OTR cells, Fluo-8 calcium fluorescence, potentiator mode; 0% = oxytocin EC15, 100% = EC100 | activation, % at 3 µM | 0.061% of 320,000 active | AID 2445;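 active means activation above that plate's cutoff, the mean activation of tested compounds plus 3 SD, cut at about 6.6% in these data, passing the limit was not always enough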;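 further: 100% uses oxytocin at 75 nM as the full agonist control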
Target sequence (P30559 whole entry, looked up): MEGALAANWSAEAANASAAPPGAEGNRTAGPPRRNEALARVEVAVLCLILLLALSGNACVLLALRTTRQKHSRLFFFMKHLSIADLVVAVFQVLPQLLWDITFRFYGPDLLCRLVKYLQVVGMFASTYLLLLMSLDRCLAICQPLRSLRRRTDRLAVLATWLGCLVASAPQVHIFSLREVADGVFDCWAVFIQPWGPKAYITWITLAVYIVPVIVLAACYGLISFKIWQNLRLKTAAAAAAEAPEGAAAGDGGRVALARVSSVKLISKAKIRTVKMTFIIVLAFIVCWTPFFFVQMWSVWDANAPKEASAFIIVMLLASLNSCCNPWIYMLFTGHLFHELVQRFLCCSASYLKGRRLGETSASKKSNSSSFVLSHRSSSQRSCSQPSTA
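test system = CHO-OTR cells, human receptor | compound = single-point 3.0 µM | schedule = 6 min compound pre-incubation at room temperature, 100 s kinetic read | signal = Fluo-8 no-wash calcium dye fluorescence, excitation 470-495 nm, emission 515-575 nm | repeats = single well per compound, singlicate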
TRPN1 ag: zebrafish TRPN1 (NompC) channel agonism | 0.18% of 220,000 active | HEK293 zebrafish TRPN1-YFP, Fluo-8 calcium fluorescence; 100% = response to 87 µM carbachol | activation, % at 3 µM;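 active means activation above its plate's cutoff, the mean activation of test wells on that plate plus 3 SD, cut at about 19% in these data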;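 further: 0% = DMSO alone and 100% = 87 µM carbachol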
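System: zebrafish TRPN1-YFP in HEK293 cells / Dosing: 3 µM single point / Timing: dye loading 1 h at 37 °C, then 30 min room temperature / Signal: Fluo-8 calcium fluorescence, excitation 470-495 nm, emission 515-575 nm / Read-out basis: percent activation from peak over basal fluorescence ratio, control-normalized / Control set: high carbachol 87 µM, low DMSO alone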
OXTR agonist: agonists of human oxytocin receptor; P30559; 0.32% of 320,000 active; CHO-OTR cells, Fluo-8 calcium fluorescence; normalized: DMSO 0%, oxytocin 100%; activation, % at 3 µM;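 active means activation above the mean of all tested compounds plus 3 SD, cutoff set per screening run, cut at about 20% in these data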;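 further: peak over basal fluorescence ratio from a 100 s FLIPR kinetic read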
TRPML3 ag: human mucolipin-3 channel agonism. AID 1448. activation, % at 3 µM. 0.29% of 220,000 active. Q8TDD5. HEK293 TRPML3-YFP, Fluo-8 calcium fluorescence; 100% = the carbachol control signal;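 active means activation above its plate's cutoff, the mean activation of the plate's test wells plus 3 SD, cut at about 12% in these data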;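 further: 0% = DMSO only wells and 100% = carbachol wells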
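Material: TRPML3-YFP stable HEK293 cells | Dosing: One concentration, 3 µM nominal, 0.3% DMSO | Timing: 125 s total fluorescence read per well | Technique: Fluo-8 calcium dye fluorescence, ex 470-495, em 515-575 nm | Measure: Percent activation from peak-to-basal fluorescence ratio, scaled between DMSO and carbachol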
V1R ag counter: V1a receptor agonism, counter-screen for OXTR agonists | AID 2797 | P37288 | CHO-V1R cells, Fluo-8 calcium fluorescence, agonist mode; 0% DMSO, 100% 3 nM vasopressin | activation, % at 3 µM | 0.25% of 320,000 active;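 active means activation above the mean activation of all tested compounds plus 3 SD, per screening run, cut at about 20% in these data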;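 further: signal is peak over basal fluorescence ratio across a 100 second FLIPR read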
OXTR agonist cf: confirmation of human oxytocin receptor agonists; shares compounds with OXTR agonist; CHO-OTR cells, Fluo-8 calcium fluorescence, agonist; activation, % at 3 µM; 20% of 390 active; AID 434963;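 active means mean activation above about 20% derived from the earlier single-dose screen, limit read from the data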;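 further: peak over minimum fluorescence ratio per well during a 100 second FLIPR read; 0% = DMSO alone and 100% = oxytocin high control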
V1R ag counter 3x: counter-screen for oxytocin receptor agonists: V1a receptor agonists. shares compounds with OXTR agonist. CHO-V1R cells, Fluo-8 calcium fluorescence, agonist. activation, % at 3 µM. 10% of 390 active. AID 434991;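 active means mean activation over triplicate exceeds the hit threshold set in the earlier primary screen, cut at about 20% in these data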;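 further: peak over basal fluorescence ratio within a 100 second read; 0% = DMSO alone and 100% = 3 nM vasopressin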
* = called active by the depositor; / = not tested or not shown.

SMILES	OXTR potentiator	TRPN1 ag	OXTR agonist	TRPML3 ag	V1R ag counter	OXTR agonist cf	V1R ag counter 3x
COc1ccc(C(=O)N/N=C(\C)CC(=O)Nc2cccc(C(F)(F)F)c2)cc1	-7	0	-1	-1	2	/	/
COc1ccc(-c2csc(N(CCCN(C)C)C(=O)c3ccccc3Cl)n2)cc1	-7	/	23*	/	15	6	3
Cc1ccc(C)c(OCCNc2ncccc2[N+](=O)[O-])c1	0	/	-1	/	-1	/	/
CCC1Sc2ccc(S(=O)(=O)Nc3ccc(OC)c(OC)c3)cc2NC1=O (configuration not stated)	-23	/	7	/	6	/	/
COc1ccc(CN2CCN(CC(O)Cn3c4ccccc4c4ccccc43)CC2)cc1 (configuration not stated)	-18	1	24*	2	12	8	4
Cc1ccc(NS(=O)(=O)c2ccc(C(=O)OCC(=O)N3CCCCC3)cc2)cc1	-10	/	24*	/	19	19	14
COc1cc(C(=O)NNC(=S)NC(=O)c2ccc3c(c2)OCO3)cc(OC)c1OC	-5	0	8	0	0	/	/
Cc1ccc(CNC2CCCCC2)s1	2	/	1	/	0	/	/
CC(=O)c1ccc(N2CCN(c3ccccc3O)CC2)c([N+](=O)[O-])c1	-33	/	23*	/	15	14	13
O=[N+]([O-])c1cccc(/C=N/Nc2nc(NCc3ccccc3)nc(N3CCOCC3)n2)c1O	-31	1	24*	0	17	19	17
COC(=O)Cn1ncc(N2C3CC(CC(C)(C)C3)C2C)c(Cl)c1=O (configuration not stated)	3	0	0	0	0	/	/
Cc1nc(C)c(C(=O)OCC(=O)NCc2ccccc2)s1	-2	/	1	/	1	/	/
Cc1nn(C)cc1C(C(=O)NC1CCCCC1)N(C(=O)Cc1cccs1)c1ccc(C(C)C)cc1 (configuration not stated)	-19	2	22*	0	1	5	3
O=C(Nc1cccc(Br)c1)c1ccc(Cl)c(S(=O)(=O)N2CCOCC2)c1	-14	10	24*	4	15	10	10
CCOC(=O)c1ccc(NC(=S)N2CCSC2c2ccc(OC)cc2)cc1 (configuration not stated)	-21	5	32*	2	18	37*	31*
Cc1nc2ccccc2c(=O)n1NC(=O)C1CCCCC1	-4	0	-1	0	0	/	/
CCC(C)C(NC(=O)C1CCC(=O)N1C(=O)OCc1ccccc1)C(=O)NC(Cc1ccccc1)C(N)=O (configuration not stated)	5	/	1	/	0	/	/
Cc1ccc(NC(=O)COc2ccc(CCO)cc2-n2nc3ccccc3n2)cc1C	-9	0	-1	0	0	/	/
CCOC(=O)c1c(C)n(-c2ccc(C)cc2)c2ccc(OCC(O)CNCC3CCCO3)cc12 (configuration not stated)	-11	-1	20*	0	10	9	3
O=C1c2ccccc2C(=O)N1Cc1ccc2c(c1)OCO2	-6	-1	0	0	0	/	/
COc1ccc(C2NCCc3c2[nH]c2ccccc32)cc1COc1ccc(F)cc1 (configuration not stated)	-19	3	24*	1	8	24*	3
O=C(O)c1ccc(N/N=C/c2ccc(-c3ccccc3Cl)o2)cc1	-23	1	23*	0	12	8	5
O=C(NC(=S)NNC(=O)[C@H]1C[C@@H]1c1ccccc1)c1ccc(F)cc1	-19	15	35*	5	18	22*	39*
Cc1ccc(Oc2ccc(NC(=O)C3=CC=CN4CCS(=O)(=O)N=C34)cc2)cc1	-12	/	24*	/	7	9	2
CCC(CO)Oc1cc(NC(=O)c2ccc(C)cc2)c2ncn(C(C)C)c2c1 (configuration not stated)	-2	/	0	/	1	/	/
SMILES	OXTR potentiator	TRPN1 ag	OXTR agonist	TRPML3 ag	V1R ag counter	OXTR agonist cf	V1R ag counter 3x
O=C(Nc1ccc(Cl)c(Cl)c1)c1cccc(S(=O)(=O)NCc2cccnc2)c1	-14	5	20*	3	13	9	9
COc1cc(CCC(=O)NNC(=O)c2ccc(Cl)cc2)cc(OC)c1OC	-3	/	0	/	2	/	/
COc1ccc(CC(=O)NC(=S)Nc2ccc(S(=O)(=O)NC(C)(C)C)cc2)cc1	-23	13	20*	7	17	17	15
COc1cccc(-n2cnc3scc(-c4cccs4)c3c2=O)c1	-8	-2	-2	-1	-1	/	/
N#Cc1ccsc1NC(=O)c1ccc(Cl)c([N+](=O)[O-])c1	-9	30*	22*	19*	15	18	12
COc1ccc(CN(C)S(=O)(=O)c2nnc(NC(=O)c3cccc(F)c3)s2)cc1	-12	/	8	/	10	/	/
COc1ccccc1CNS(=O)(=O)c1ccc2c(c1)CC(=O)N2C	-21	/	1	/	1	/	/
Cc1cccc(OCC(O)Cn2c(=N)n(Cc3ccccc3)c3ccccc32)c1 (configuration not stated)	-13	-1	31*	-1	18	7	6
CSc1ccc2c(c1)C(N1CCN(C)CC1)Cc1ccc(F)cc1S2 (configuration not stated)	-8	/	26*	/	10	4	1
COc1ccccc1CNCC(O)Cn1c2ccccc2c2ccccc21 (configuration not stated)	-14	1	22*	1	9	11	7
Cc1ccc(Cl)cc1N1CCN(S(C)(=O)=O)CC1	-1	-1	0	0	2	/	/
Cc1cc(C)cc(OCC(O)CN2CCC(CN3C(=O)c4cccc5cccc(c45)C3=O)CC2)c1 (configuration not stated)	-11	/	25*	/	16	3	1
O=Cc1[nH]c2ccccc2c1N(C(=O)CCl)c1ccc([N+](=O)[O-])cc1	-18	5	21*	3	11	16	11
CC(C)(C)CC(=O)Nc1cc2c3c(c1)CC(=O)N3CCC2	-1	/	0	/	0	/	/
O=C(COC(=O)c1ccccc1[N+](=O)[O-])Nc1cccnc1Cl	-1	/	0	/	0	/	/
Cc1sc(NC(=O)CSc2nnc(COc3ccccc3)n2C)c(C#N)c1C	-14	-1	0	0	4	/	/
OC(CNCCc1ccccc1)COc1ccc(OCC(O)CNCCc2ccccc2)cc1 (configuration not stated)	-11	1	2	1	1	/	/
COc1ccc(OC)c(NC(=O)Cc2nn(C)c(=O)c3ccccc23)c1	-20	5	20*	3	7	7	9
